Reference: ChEMBL document CHEMBL3352269, “Discovery of 2-Pyridylpyrimidines as the First Orally Bioavailable GPR39 Agonists” (ACS Med Chem Lett, 2014)
Activity calls are given as the source filed them. The calls are words filed in the database; no cut-off is given here.

Columns and labels:
[1] = molecular target: T1, G-protein coupled receptor 39 (Mus musculus, UniProt Q5U431); assay: Agonist activity at mouse GPR39 expressed in HEK293 cells by IP1 assay; assay type: functional, cell-based
T1 sequence (Q5U431 whole entry): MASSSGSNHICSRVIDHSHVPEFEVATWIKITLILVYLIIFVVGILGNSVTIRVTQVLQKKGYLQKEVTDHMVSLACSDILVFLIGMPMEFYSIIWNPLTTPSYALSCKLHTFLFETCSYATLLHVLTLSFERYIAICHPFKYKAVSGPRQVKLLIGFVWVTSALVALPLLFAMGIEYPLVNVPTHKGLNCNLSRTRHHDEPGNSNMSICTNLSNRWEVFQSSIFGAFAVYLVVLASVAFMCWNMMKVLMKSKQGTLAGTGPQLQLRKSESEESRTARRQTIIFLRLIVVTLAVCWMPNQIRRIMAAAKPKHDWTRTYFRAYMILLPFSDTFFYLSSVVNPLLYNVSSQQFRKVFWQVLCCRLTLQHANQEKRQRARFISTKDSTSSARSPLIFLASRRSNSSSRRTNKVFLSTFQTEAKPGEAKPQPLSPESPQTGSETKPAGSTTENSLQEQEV
Procedure, shortened: (§1)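 Gαq signalling read as inositol-1-phosphate (IP1) accumulation in HEK293 cells overexpressing human, mouse or rat GPR39. EC50 taken from an 11-point dose–response curve run in triplicate. Replicates range from 1 to 4, with standard deviation where available.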

[2] = molecular target: T2, G-protein coupled receptor 39 (Homo sapiens, UniProt O43194); assay: Agonist activity at human GPR39 expressed in HEK293 cells by IP1 assay; assay type: functional, cell-based; procedure, shortened: as §1
T2 sequence (O43194 whole entry): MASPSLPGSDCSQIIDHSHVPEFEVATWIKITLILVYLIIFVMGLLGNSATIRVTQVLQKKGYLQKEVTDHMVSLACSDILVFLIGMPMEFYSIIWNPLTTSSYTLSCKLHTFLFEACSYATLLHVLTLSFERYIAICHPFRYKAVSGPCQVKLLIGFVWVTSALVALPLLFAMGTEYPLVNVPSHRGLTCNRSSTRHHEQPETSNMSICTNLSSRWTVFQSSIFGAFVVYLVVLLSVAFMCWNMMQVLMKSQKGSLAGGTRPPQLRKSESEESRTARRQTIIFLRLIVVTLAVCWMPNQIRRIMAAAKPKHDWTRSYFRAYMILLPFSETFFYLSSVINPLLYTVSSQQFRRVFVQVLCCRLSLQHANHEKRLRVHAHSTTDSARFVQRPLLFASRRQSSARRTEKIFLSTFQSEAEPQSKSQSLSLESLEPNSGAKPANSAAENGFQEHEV

[3] = Clearance in Sprague-Dawley rat at 1 mg/kg, iv administered as single dose; assay type: ADME, organism-based; design: dose 1 mg/kg, route intravenous; conditions: in vivo
Procedure, shortened: (§2)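 Sprague–Dawley rats received a single iv dose of 1 mg/kg, with clearance measured, or an oral dose of 3 mg/kg, with bioavailability (F) measured.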

[4] = Hepatic clearance in rat liver microsomes; assay type: ADME
Procedure, shortened: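 Predicted hepatic clearance calculated from intrinsic clearance in rat liver microsomes.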

[5] = Oral bioavailability in Sprague-Dawley rat at 3 mg/kg; assay type: ADME, organism-based; conditions: in vivo; procedure, shortened: as §2
[6] = molecular target: T2, G-protein coupled receptor 39; assay: Agonist activity at human GPR39 by IP1 assay; assay type: functional; procedure, shortened: as §1
[7] = Oral bioavailability in Sprague-Dawley rat at 5 mg/kg; assay type: ADME, organism-based; conditions: in vivo
Procedure, shortened: (§3)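 Sprague–Dawley rats received a single iv dose of 2 mg/kg or an oral dose of 5 mg/kg. Vehicle was 10% NMP, 30% PEG200 and 5% Solutol in water. Clearance was taken from the iv arm and bioavailability from the oral arm.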

[8] = molecular target: T3, Protein Gpr39 (Rattus norvegicus, UniProt A6QR73); assay: Agonist activity at rat GPR39 by IP1 assay; assay type: functional; procedure, shortened: as §1
T3 sequence (A6QR73 whole entry): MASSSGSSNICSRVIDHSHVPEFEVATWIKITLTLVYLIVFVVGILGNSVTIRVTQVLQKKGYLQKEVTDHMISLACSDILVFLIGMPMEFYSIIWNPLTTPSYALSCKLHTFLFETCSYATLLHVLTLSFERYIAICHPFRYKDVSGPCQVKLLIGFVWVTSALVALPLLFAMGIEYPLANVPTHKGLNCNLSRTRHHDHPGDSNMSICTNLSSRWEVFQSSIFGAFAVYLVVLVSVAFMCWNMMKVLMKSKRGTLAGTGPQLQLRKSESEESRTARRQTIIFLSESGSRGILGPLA

[9] = molecular target: T1, G-protein coupled receptor 39; assay: Agonist activity at mouse GPR39 by IP1 assay; assay type: functional; procedure, shortened: as §1
[10] = Clearance in Sprague-Dawley rat at 2 mg/kg, iv administered as single dose; assay type: ADME, organism-based; design: dose 2 mg/kg, route intravenous; conditions: in vivo; procedure, shortened: as §3
[11] = Protection against cytokine-induced cell death in rat INS-1E cells assessed as caspase 3/7 activity; assay type: functional, cell-based
Procedure, shortened: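 Rat insulinoma INS-1E cells (beta-cell phenotype) were treated with cytokines to induce cell death. Caspase 3/7 activity was the read-out. Dose–response run in triplicate.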

[12] = molecular target: T4, G-protein coupled receptor 39 (Homo sapiens) (UniProt O43194); assay: Agonist activity at human GPR39 expressed in HEK293 cells by cAMP assay relative to forskolin; assay type: functional, cell-based
T4 sequence (whole entry): T2 sequence (O43194 whole entry)
Procedure, shortened: (§4)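 cAMP accumulation (Gαs signalling) in HEK293 cells overexpressing human GPR39. Dose–response curve run in triplicate, 1–16 replicates. EC50 derived from the curve. Percent efficacy is expressed relative to the cAMP response to 25 μM forskolin.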

[13] = molecular target: T2, G-protein coupled receptor 39; assay: Agonist activity at human GPR39 expressed in HEK293 cells by cAMP assay; assay type: functional, cell-based; procedure, shortened: as §4
[14] = Induction of GLP1 secretion in mouse STC1 cells incubated for 2 hrs by fluorescent bead based ELISA method; assay type: functional, cell-based; conditions: STC-1, 2 h
Procedure, shortened: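 Mouse enteroendocrine STC-1 cells, which express endogenous GPR39, were assayed for GLP-1 secretion over a dose–response run in triplicate. Maximal activity is expressed as fold increase in GLP-1 over the DMSO control.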

[15] = molecular target: T3, Protein Gpr39; assay: Agonist activity at rat GPR39 expressed in HEK293 cells by IP1 assay; assay type: functional, cell-based; procedure, shortened: as §1
[16] = molecular target: Neurotensin receptor type 1 (Homo sapiens, UniProt P30989); assay: Binding affinity to human neurotensin 1 receptor
[17] = Half life in C57BL/6 mouse at 10 mg/kg, po administered as single dose by LC/MS/MS method; assay type: ADME, organism-based; design: dose 10 mg/kg, route oral; conditions: in vivo
Procedure, shortened: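 Male C57BL/6 mice, separate study with a single 10 mg/kg dose. Half-life calculated from the plasma concentration profile.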

[18] = system: Mus musculus; assay: Increase in GLP1 level in C57BL/6 mouse at 30 mg/kg, po concurrently dosed with 3 mg/kg, po DPP4 inhibitor PKF275-055 followed by glucose challenge after 1 hr post drug dose; assay type: functional
Procedure, shortened: (§5)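 Male C57BL/6 mice were dosed orally with compound together with a DPP-IV inhibitor. After 1 h they were challenged with oral glucose at 3 g/kg. Active GLP-1 and plasma exposure were measured 30 min later. One-way ANOVA with Dunnett's post-test against the vehicle group.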

[19] = Cmax in C57BL/6 mouse at 30 mg/kg, po administered as single dose after 1 to 1.5 hrs by LC/MS/MS method; assay type: ADME, organism-based; design: dose 30 mg/kg, route oral; conditions: in vivo
[20] = Plasma concentration in C57BL/6 mouse at 30 mg/kg, po concurrently dosed with 3 mg/kg, po DPP4 inhibitor PKF275-055 followed by glucose challenge after 1 hr post drug dose; assay type: ADME, organism-based; procedure, shortened: as §5
[21] = molecular target: Growth hormone secretagogue receptor type 1 (Homo sapiens, UniProt Q92847); assay: Binding affinity to human ghrelin receptor
[22] = Protein binding in rat plasma; assay type: ADME, cell-free; conditions: read-out: PPB (converted)
[23] = Protein binding in mouse plasma; assay type: ADME, cell-free; conditions: read-out: PPB (converted)
[24] = Cmax in C57BL/6 mouse at 100 mg/kg, po administered as single dose after 1 to 1.5 hrs by LC/MS/MS method; assay type: ADME, organism-based; design: dose 100 mg/kg, route oral; conditions: in vivo
[25] = Cmax in C57BL/6 mouse at 10 mg/kg, po administered as single dose after 1 to 1.5 hrs by LC/MS/MS method; assay type: ADME, organism-based; design: dose 10 mg/kg, route oral; conditions: in vivo
[26] = Permeability from apical to basolateral side in human Caco2 cells; assay type: ADME, cell-based; conditions: Caco-2, read-out: permeability
[27] = Aqueous solubility at pH 6.8; assay type: physicochemical
[28] = molecular target: T4, G-protein coupled receptor 39 (Homo sapiens); assay: Agonist activity at human GPR39 expressed in HEK293 cells in presence of sub-EC50 dose of zinc chloride by IP1 assay; assay type: functional, cell-based

Sequence of Growth hormone secretagogue receptor type 1 (Q92847 whole entry): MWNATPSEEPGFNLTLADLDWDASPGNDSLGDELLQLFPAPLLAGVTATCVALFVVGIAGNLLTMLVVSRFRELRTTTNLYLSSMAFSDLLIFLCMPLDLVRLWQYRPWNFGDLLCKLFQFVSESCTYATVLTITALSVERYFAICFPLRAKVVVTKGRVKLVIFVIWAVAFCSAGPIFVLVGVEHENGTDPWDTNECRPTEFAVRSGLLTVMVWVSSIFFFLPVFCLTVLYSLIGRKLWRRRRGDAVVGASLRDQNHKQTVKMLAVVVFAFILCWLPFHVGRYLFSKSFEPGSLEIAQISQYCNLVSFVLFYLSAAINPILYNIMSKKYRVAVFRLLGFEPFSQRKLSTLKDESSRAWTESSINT
Sequence of Neurotensin receptor type 1 (P30989 whole entry): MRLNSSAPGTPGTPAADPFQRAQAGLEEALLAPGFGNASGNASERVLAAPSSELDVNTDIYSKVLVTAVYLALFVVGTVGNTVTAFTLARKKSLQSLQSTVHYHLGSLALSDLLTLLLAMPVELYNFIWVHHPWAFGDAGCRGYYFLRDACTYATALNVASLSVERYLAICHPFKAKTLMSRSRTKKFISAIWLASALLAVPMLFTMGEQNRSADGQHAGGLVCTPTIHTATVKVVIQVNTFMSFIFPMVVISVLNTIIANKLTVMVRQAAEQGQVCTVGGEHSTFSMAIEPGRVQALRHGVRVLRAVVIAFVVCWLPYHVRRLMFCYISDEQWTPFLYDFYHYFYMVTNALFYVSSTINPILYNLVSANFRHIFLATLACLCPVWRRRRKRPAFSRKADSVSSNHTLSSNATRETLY

| EC50 [1] [nM] | EC50 [2] [nM] | CLhep predicted [4] [mL/min/kg] | SMILES | Efficacy [12] [%] | EC50 [13] [nM] | EC50 [15] [nM] | other results |
| --- | --- | --- | --- | --- | --- | --- | --- |
| 185 | 36 | 34.1 | CNc1nc(NCc2ccc(S(C)(=O)=O)cc2)cc(-c2ccccn2)n1 |  |  |  | clearance [3]: 18 mL/min/kg; bioavailability [5]: 45% |
| 22 | 600 |  | FC(F)(F)Oc1ccc(CNc2nc(NCC3CC3)cc(-c3ccccn3)n2)cc1 |  |  |  |  |
| 8 | 30 | 31.9 | CNC(=O)c1ccc(CNc2cc(-c3ccccn3)nc(NC)n2)cc1 |  |  |  |  |
| 8 | 3 | 33.6 | CNc1nc(NCc2ccc(NS(C)(=O)=O)cc2)cc(-c2ccccn2)n1 | 55 | 180 | 3 | fold change (FC) [18]: <2; EC50 [11]: 400 nM; concentration at 1 h [20]: 2000 nM; EC50 [14]: 1300 nM; Papp A→B [26]: 6.9 ×10⁻⁶ cm/s |
| 7 | 13 | > 52.3 | CNc1nc(NCc2ccc(OC(F)(F)F)cc2)cc(-c2ccccn2)n1 |  |  |  |  |

Second part, the compound before the results:

| SMILES | EC50 [1] [nM] | EC50 [2] [nM] | CLhep predicted [4] [mL/min/kg] | Efficacy [12] [%] | EC50 [13] [nM] | EC50 [15] [nM] | other results |
| --- | --- | --- | --- | --- | --- | --- | --- |
| COCCNc1nc(NCC2CC2)cc(-c2ccccn2)n1 | 10000 | 2200 |  |  |  |  |  |
| CNc1nc(NCc2ccc(Cl)cc2Cl)cc(-c2ccccn2)n1 | 0.5 | 0.8 | > 52.3 |  |  |  |  |
| O=S(=O)(NC[C@H]1CC[C@H](CNc2cc(-c3ccccn3)nc(NC3CC3)n2)CC1)c1cccc(F)c1 |  |  |  |  |  |  | EC50 [6]: 11 nM; bioavailability [7]: 25%; EC50 [8]: 1 nM; EC50 [9]: 3 nM; clearance [10]: 42 mL/min/kg |
| CNc1nc(NCc2ccc(NC(C)=O)cc2F)cc(-c2ccccn2)n1 |  | 1 | 25.9 | 55 | 350 | 0.6 | EC50 [11]: 40 nM; EC50 [14]: 200 nM |
| CNc1nc(NCc2ccc(NS(C)(=O)=O)cc2Cl)cc(-c2ccccn2)n1 |  | 0.8 | 41.3 | 64 | 60 | 0.4 | IC50 [16]: > 30000 nM; half-life [17]: 7 h; EC50 [6]: 0.8 nM; fold change (FC) [18]: 6; Cmax [19]: 6100 nM; EC50 [11]: 20 nM; concentration at 1 h [20]: 1600 nM; EC50 [8]: 0.4 nM; IC50 [21]: > 30000 nM; EC50 [14]: 60 nM; fraction unbound [22]: 0.007; fraction unbound [23]: 0.009; Cmax [24]: 25300 nM; Cmax [25]: 1400 nM |
| O=S(=O)(NC[C@H]1CC[C@H](CNc2nc(NC3CC3)cc(-c3ccccn3)n2)CC1)c1cccc(F)c1 |  |  | 51.2 |  |  |  | EC50 [6]: 202 nM; solubility [27]: < 5 µM; EC50 [8]: 12 nM; EC50 [9]: 4 nM |
| O=S(=O)(NC[C@H]1CC[C@H](CNc2cc(-c3ccccn3)nc(NCC3CC3)n2)CC1)c1ccc(F)cc1 |  |  |  |  |  |  | Activity [28]: Active |
| [Cl-].[Cl-].[Zn+2] [ZINC CHLORIDE] |  |  |  | 48 | 3600 | 4040 |  |
